Data set [1] is described as follows: Selectivity index, ratio of CC50 for human THP1 cells to IC50 for amastigote stage of Leishmania infantum. The format is functional, THP-1. In short, it runs like this:
(§1)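 Selectivity index was calculated as CC50 in Vero (T. cruzi) or THP-1 (L. infantum) cells divided by parasite IC50. Both values came from 72 h mammalian-cell MTT assays and the parasite assays; SI ≥ 3 was defined as parasite-selective.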

Data set [2] deals with Leishmania infantum. Kind of data set: Antiparasitic activity against promastigote stage of Leishmania infantum assessed as parasite growth inhibition after 72 hrs by hemocytometery.
Data set [3] in a line: Selectivity index, ratio of CC50 for African green monkey Vero cells to IC50 for epimastigote stage of Trypanosoma cruzi. The format is functional. In short, it runs like this:
as §1

Data set [4] concerns Trypanosoma cruzi. Kind of data set: Antiparasitic activity against amastigote stage of Trypanosoma cruzi infected in Vero cells assessed as parasite growth inhibition after 24 hrs by hemocytometery. The format is functional, organism-based. The note with it: Trypanosoma cruzi, Vero, 24 h; read-out: IC50. In short, it runs like this: (§2)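 Host cells were Vero for T. cruzi (infected with tissue-derived trypomastigotes) and THP-1 (PMA-transformed, 10 ng/mL) for L. (L.) infantum (infected with late-phase promastigotes), at 1:10 cell:parasite for 24 h. Serial dilutions were given as two doses, the second on day 3 with a medium change. Read-out was % infected cells on methanol-fixed, Giemsa-stained slides (300 cells). IC50 came from sigmoidal regression; experiments in duplicate, concentrations in triplicate.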

A short description of data set [5]: Selectivity index, ratio of CC50 for human THP1 cells to IC50 for promastigote stage of Leishmania infantum. It is filed as functional, THP-1. In short, it runs like this:
as §1

Data set [6] has as its system Trypanosoma cruzi. Put plainly: Antiparasitic activity against epimastigote stage of Trypanosoma cruzi infected in Vero cells assessed as parasite growth inhibition […] by hemocytometery. The format is functional, organism-based. In short, it runs like this:
(§3)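 Exponential-phase T. cruzi Sylvio X10 epimastigotes (LIT medium with hiFCS) or L. (L.) infantum MHOM/BR/74/PP75 promastigotes (RPMI 1640, hemin, HEPES, 10% hiFCS) were exposed to threefold serial dilutions (0.3–300 µg/mL) for 72 h at 28 °C. Viable parasites were counted by hemocytometer with 0.25% eosin yellow. IC50 came from sigmoidal regression, given as mean ± SD.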

The nature of data set [7]: Cytotoxicity against human THP1 cells. The format is cell-based. To be noted: THP-1 cells. In short, it runs like this:
(§4)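 Vero monolayers or THP-1 cells (made adherent with 10 ng/mL PMA), in RPMI 1640 with 10% hiFCS, were exposed to compound (0.3–300 µg/mL) for 72 h at 37 °C, 5% CO2. Viability was measured by MTT, with formazan dissolved in DMSO and read at 580 nm. % cytotoxicity was calculated against untreated cells; CC50 came from sigmoidal regression, given as mean ± SD.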

Data set [8] in a line: Cytotoxicity against African green monkey Vero cells. It is filed as cell-based. To be noted: chlorocebus sabaeus. In short, it runs like this: as §4
The subject of data set [9] is Leishmania infantum. Kind of data set: Antiparasitic activity against amastigote stage of Leishmania infantum infected in THP1 cells assessed as parasite growth inhibition after 24 hrs by hemocytometery. To be noted: Leishmania infantum, THP-1, 24 h; read-out: IC50. The format is functional, organism-based, THP-1. An outline of the steps:
as §2

Data set [10] in a line: Selectivity index, ratio of CC50 for African green monkey Vero cells to IC50 for amastigote stage of Trypanosoma cruzi. It is filed as functional. An outline of the steps: as §1
Data set [11] has as its system Leishmania infantum. Kind of data set: Antiparasitic activity against promastigote stage of Leishmania infantum infected in THP1 cells assessed as parasite growth inhibition […] by hemocytometery. The format is functional, organism-based. The note with it: THP-1. An outline of the steps:
as §3

A value given as a limit tells only on which side of the number the result lay.

As a reminder, the IC50 is the concentration at which inhibition is half-maximal. What is called CC50 is the concentration that lowers cell viability or growth by half. Consider `c1csc([C@@H]2C[C@H]3Cc4ccccc4N2O3)c1` (relative stereo), for which the “Selectivity Index” value in data set [1] is on record as 1.8; in data set [3], 11.6; in data set [5], 45.7. Moreover, the IC50 in data set [2] was 15.9 µM; in data set [4], more than 411 µM; in [6], 198 µM; in data set [9], 406 µM. In addition, the CC50 came out at 727 µM in [7] and 2310 µM in data set [8].
Take `O[C@@H]1Cc2ccccc2N[C@H](c2cccs2)C1` (relative stereo): the “Selectivity Index” value in data set [1] stood at 5.6; in [3], 4.5; in data set [5], 5.3. The concentration for half-maximal inhibition (IC50) is 146 µM in data set [2], more than 408 µM in [4], 219 µM in data set [6] and 138 µM in data set [9]. Further, the CC50 amounted to 773 µM in data set [7] and 986 µM in [8].
In the case of `Cc1ccsc1[C@@H]1C[C@H]2Cc3cc(F)ccc3N1O2` (racemic), the “Selectivity Index” value is given as 1.1 in [1], 5.9 in [3], 2.9 in data set [5] and 1.8 in data set [10]. The IC50 in [2] was 75.9 µM; in [4], 330 µM; in data set [6] it was 102 µM; in data set [9] it was 204 µM. Moreover, the half-maximal cytotoxic concentration (CC50) in data set [7] was found to be 221 µM; in data set [8] it was 601 µM.
Take `Fc1ccc2c(c1)C[C@@H]1C[C@@H](c3cccs3)N2O1` (racemic): the “Selectivity Index” value in [1] was found to be 5.6; in [3], 13.5; in data set [5], 86.6; in data set [10], 13.5. The IC50 was determined as 11.5 µM in data set [2], 103 µM in data set [4], 104 µM in data set [6] and 177 µM in [9]. The CC50 was 991 µM in data set [7] and 1400 µM in data set [8].
For the molecule `Cc1ccsc1[C@@H]1C[C@H]2Cc3ccccc3N1O2` (racemic), the “Selectivity Index” value is recorded as 1 in data set [1], 16.4 in [3], 6.7 in data set [5] and 3.4 in data set [10]. Further, the IC50 is 56.6 µM in data set [2], 134 µM in data set [4], 27.6 µM in data set [6] and 368 µM in [9]. Besides, the CC50 in [7] is 377 µM; in data set [8] it was 453 µM.
For `FC(F)(F)Oc1ccc2c(c1)C[C@@H]1C[C@@H](c3ccco3)N2O1` (racemic), the “Selectivity Index” value amounted to 1.9 in data set [1], 0.6 in [3], 19.9 in data set [5] and 0.3 in [10]. The IC50 stood at 16 µM in data set [2], 319 µM in data set [4], 166 µM in [6] and 172 µM in data set [9]. Besides, the figures for the CC50 in data set [7] and in data set [8] were 319 µM and 93.4 µM, respectively.
As for `Cc1ccc([C@@H]2C[C@H](O)Cc3cc(F)ccc3N2)s1` (relative stereo), the “Selectivity Index” value turned out to be 4.9 in data set [3], 18.5 in [5] and 6.53 in data set [10]. Also, the IC50 in data set [4] was 123 µM; in data set [11], 16.9 µM; in [6], 164 µM; in data set [9], more than 120 µM. In addition, the CC50 in data set [7] was found to be 312 µM; in [8], 801 µM.
`Clc1ccc2c(c1)C[C@@H]1C[C@@H](c3ccc(Br)s3)N2O1` (racemic): the “Selectivity Index” value is given as more than 25.9 in data set [1], 113.4 in data set [3], more than 117.9 in data set [5] and 69.8 in [10]. Further, the half-inhibitory concentration (IC50) in [2] was found to be 14.3 µM; in data set [4] it was 23.9 µM; in data set [6] it was 14.7 µM; in data set [9], 65.2 µM. In addition, the CC50 in data set [7] was more than 1690 µM; in [8], 1660 µM.
Regarding `Cc1ccc([C@@H]2C[C@H]3Cc4ccccc4N2O3)o1` (racemic), the “Selectivity Index” value in [1] was found to be 1; in data set [3], 5.7; in data set [5], 14.5. The half-inhibitory concentration (IC50) in data set [2] was 27.3 µM; in [4], more than 415 µM; in data set [6], 92.9 µM; in data set [9], 398 µM. Besides, the 50% cytotoxic concentration (CC50) was determined as 394 µM in data set [7] and 533 µM in data set [8].
Consider `C[C@@H]1[C@H](O)[C@@H](C)/C=C/C=C/C=C/C=C/C=C/C=C/C=C/[C@H](O[C@@H]2O[C@H](C)[C@@H](O)[C@H](N)[C@@H]2O)C[C@@H]2O[C@](O)(C[C@@H](O)C[C@@H](O)[C@H](O)CC[C@@H](O)C[C@@H](O)CC(=O)O[C@H]1C)C[C@H](O)[C@H]2C(=O)O` [AMPHOTERICIN B], for which the “Selectivity Index” value came out at 456.6 in [1] and 927.5 in data set [5]. Also, the concentration for half-maximal inhibition (IC50) in [2] came to 0.03 µM; in data set [9] it was 0.01 µM. In [7], this molecule gave a 50% cytotoxic concentration (CC50) of 29.7 µM.
`Cc1ccc([C@@H]2C[C@H](O)Cc3cc(Cl)ccc3N2)o1` (relative stereo): the results for the “Selectivity Index” value in data set [3], in data set [5] and in data set [10] were 4.9, more than 9.9 and 0.93, respectively. For the same molecule, the IC50 in data set [4] is 323 µM; in [11], 110 µM; in data set [6], 61.8 µM; in data set [9] it was more than 361 µM. Further, the CC50 in data set [7] is more than 1080 µM; in data set [8], 300 µM.
